pIC50, pKi: −log10 of the molar value. Values after ≈ are worked out from the molar mass of the structure shown.
Legend:
[1] = Displacement of [3H]RX821002 from adrenergic alpha2 receptor
[2] = Plasma concentration in DBA/2 mouse at 160 mg/kg/day, po administered for 7 days with water; format: ADME, organism-based; parameters: route oral
Summary of the method: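 DBA/2 mice received the compound dissolved in drinking water (1 mg/mL) ad libitum. Mean water intake was 4.0 mL/mouse/day, giving about 160 mg/kg/day. Plasma levels of compound, L-Trp and kynurenine were measured at days 0, 1, 2 and 7.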

[3] = target: Tryptophan 2,3-dioxygenase (Mus musculus, UniProt P48776); assay: Inhibition of mouse TDO expressed in mouse P815B cells assessed as inhibition of tryptophan catabolism by measuring kynurenine production after 8 hrs by HPLC analysis; format: cell-based
Tryptophan 2,3-dioxygenase (Mus musculus, UniProt P48776), sequence (P48776 whole entry): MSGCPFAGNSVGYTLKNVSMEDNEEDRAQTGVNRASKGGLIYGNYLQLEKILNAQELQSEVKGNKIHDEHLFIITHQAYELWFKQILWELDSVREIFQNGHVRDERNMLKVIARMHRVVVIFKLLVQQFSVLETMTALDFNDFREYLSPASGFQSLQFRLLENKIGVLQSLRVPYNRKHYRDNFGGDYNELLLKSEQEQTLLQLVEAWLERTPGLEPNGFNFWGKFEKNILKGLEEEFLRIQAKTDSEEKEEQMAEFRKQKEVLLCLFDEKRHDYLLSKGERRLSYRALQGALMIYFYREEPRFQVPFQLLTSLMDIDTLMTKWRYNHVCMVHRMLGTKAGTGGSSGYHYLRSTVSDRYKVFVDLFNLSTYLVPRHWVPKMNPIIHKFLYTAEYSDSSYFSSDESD

[4] = Cytotoxicity against mouse P815B cells […] by MTT assay; format: functional; conditions: read-out: LD50 (the source's name)
[5] = Chemical stability of the compound in phosphate buffered saline assessed as compound remaining at pH 7.4 after 1.5 hrs; format: physicochemical; conditions: read-out: Stability
Summary of the method: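 Compound was incubated in phosphate-buffered saline, pH 7.4, for 1.5 h; read-out was the percentage of compound recovered.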

[6] = target: Tryptophan 2,3-dioxygenase (Homo sapiens, UniProt P48775); assay: Competitive inhibition of human recombinant TDO expressed in Escherichia coli BL21 using L-tryptophan as substrate by measuring conversion of N-formylkynurenine into kynurenine after 30 mins by Michaelis-Menten steady state analysis
Tryptophan 2,3-dioxygenase (Homo sapiens, UniProt P48775), sequence (P48775 whole entry): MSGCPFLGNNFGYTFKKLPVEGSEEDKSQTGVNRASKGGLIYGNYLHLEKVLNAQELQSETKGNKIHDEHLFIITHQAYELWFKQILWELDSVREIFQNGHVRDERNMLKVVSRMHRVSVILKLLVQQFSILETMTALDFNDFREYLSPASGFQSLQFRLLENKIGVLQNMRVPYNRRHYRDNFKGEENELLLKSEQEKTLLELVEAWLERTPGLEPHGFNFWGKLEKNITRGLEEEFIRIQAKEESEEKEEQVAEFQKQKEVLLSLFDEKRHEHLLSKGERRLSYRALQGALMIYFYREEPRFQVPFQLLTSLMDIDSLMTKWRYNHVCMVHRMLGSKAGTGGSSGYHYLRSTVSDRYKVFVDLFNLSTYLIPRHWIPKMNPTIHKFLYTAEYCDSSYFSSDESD

[7] = Solubility of the compound in phosphate buffered saline at pH 7.4; format: physicochemical
Summary of the method: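 Solubility was measured experimentally in phosphate buffer (PBS), pH 7.4, at room temperature.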

[8] = target: T1, MAO-A (amine oxidase [flavin-containing] A) (Homo sapiens, UniProt P21397); assay: Inhibition of MAO-A at 10 uM relative to control
T1 sequence (P21397 whole entry): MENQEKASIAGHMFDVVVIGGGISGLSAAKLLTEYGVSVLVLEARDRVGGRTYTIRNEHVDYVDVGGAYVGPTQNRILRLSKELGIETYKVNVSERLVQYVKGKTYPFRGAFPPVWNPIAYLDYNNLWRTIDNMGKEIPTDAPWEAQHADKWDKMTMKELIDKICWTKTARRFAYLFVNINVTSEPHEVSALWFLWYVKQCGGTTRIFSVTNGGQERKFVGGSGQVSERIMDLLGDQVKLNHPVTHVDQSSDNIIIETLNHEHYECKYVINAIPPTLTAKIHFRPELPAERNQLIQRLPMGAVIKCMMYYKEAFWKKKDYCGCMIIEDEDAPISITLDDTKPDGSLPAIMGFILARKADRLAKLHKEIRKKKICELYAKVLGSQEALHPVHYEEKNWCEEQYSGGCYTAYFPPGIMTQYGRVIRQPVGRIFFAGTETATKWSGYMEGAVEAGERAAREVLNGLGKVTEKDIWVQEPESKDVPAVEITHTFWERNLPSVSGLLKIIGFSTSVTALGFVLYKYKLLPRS

[9] = target: T2, MAO-B (amine oxidase [flavin-containing] B) (Homo sapiens, UniProt P27338); assay: Inhibition of MAO-B at 10 uM relative to control
T2 sequence (P27338 whole entry): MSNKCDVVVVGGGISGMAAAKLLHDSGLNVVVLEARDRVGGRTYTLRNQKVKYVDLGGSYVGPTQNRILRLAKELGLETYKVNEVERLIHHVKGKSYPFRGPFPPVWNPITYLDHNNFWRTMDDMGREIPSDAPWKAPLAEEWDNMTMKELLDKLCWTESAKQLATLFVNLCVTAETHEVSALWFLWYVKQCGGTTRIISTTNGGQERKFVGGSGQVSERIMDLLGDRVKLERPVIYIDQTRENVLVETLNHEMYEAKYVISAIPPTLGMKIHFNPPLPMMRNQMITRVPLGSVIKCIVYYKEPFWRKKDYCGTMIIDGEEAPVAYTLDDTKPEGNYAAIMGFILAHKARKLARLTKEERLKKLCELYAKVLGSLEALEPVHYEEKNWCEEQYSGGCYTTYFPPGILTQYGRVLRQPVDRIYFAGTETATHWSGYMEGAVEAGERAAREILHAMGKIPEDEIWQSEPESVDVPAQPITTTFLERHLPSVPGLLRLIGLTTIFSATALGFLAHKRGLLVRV

Mus musculus = assay: Toxicity in mouse P815B cells expressing TDO xenografted immunized mouse at 160 mg/kg/day, po administered with water; format: organism-based; parameters: route oral; conditions: in vivo
[10] = target: 5-hydroxytryptamine receptor 2B (Homo sapiens, UniProt P41595); assay: Displacement of [125I](+/-)-DOI from human 5HT2B receptor
5-hydroxytryptamine receptor 2B, sequence (P41595 whole entry): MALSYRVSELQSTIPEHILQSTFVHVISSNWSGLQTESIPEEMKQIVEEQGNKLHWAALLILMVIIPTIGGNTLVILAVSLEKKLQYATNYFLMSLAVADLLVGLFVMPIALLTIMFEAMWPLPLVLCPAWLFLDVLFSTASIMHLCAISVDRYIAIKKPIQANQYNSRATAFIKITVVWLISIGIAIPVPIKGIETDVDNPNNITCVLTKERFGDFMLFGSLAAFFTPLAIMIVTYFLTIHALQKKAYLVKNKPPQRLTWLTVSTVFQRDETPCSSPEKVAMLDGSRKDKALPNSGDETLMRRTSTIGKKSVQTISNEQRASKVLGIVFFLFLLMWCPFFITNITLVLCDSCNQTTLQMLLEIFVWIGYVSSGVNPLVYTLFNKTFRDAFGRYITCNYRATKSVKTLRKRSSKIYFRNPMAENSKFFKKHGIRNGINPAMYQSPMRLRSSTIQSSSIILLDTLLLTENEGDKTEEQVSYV

[11] = Displacement of [3H]prazosin from adrenergic alpha1 receptor

SMILES | pIC50 [3] | CC50 [4] | further results
COC(=O)[C@@H]1[C@H]2C[C@H]3c4[nH]c5ccccc5c4CCN3C[C@@H]2CC[C@@H]1O [YOHIMBINE] |  |  | pKi [1]: 7.48
O=C(O)/C=C/c1c[nH]c2cc(F)ccc12 | 5.52 | > 400 µM | concentration at 168 h [2]: 1400 nM; remaining at 1.5 h [5]: 92.9%; pKi [6]: 4.49; solubility [7]: > 300 µM
Fc1ccc2c(/C=C/c3nnn[nH]3)c[nH]c2c1 | 5.70 | > 400 µM | inhibition at 10 µM [8]: < 10%; inhibition at 10 µM [9]: < 10%; Activity (Mus musculus): Non-toxic; concentration at 168 h [2]: 60000 nM; remaining at 1.5 h [5]: 93.3%; solubility [7]: > 300 µM
Fc1ccc2c(/C=C/c3cccc(Cl)c3)c[nH]c2c1 | < 3.70 | > 200 µM | 
N#Cc1c[nH]c2ccccc12 | < 4.10 | > 80 µM | 
O=[N+]([O-])c1ccc2[nH]cc(/C=C/c3cccnc3)c2c1 | < 3.70 | > 200 µM | 
N#CCCc1c[nH]c2ccccc12 | < 4.10 | > 80 µM | 
COC(=O)c1cccc2[nH]cc(/C=C/c3cccnc3)c12 | < 3.70 | > 200 µM | 
Cc1ccc2c(/C=C/c3cccnc3)c[nH]c2c1 | < 3.70 | > 200 µM | 
C(=C\c1c(-c2ccccc2)[nH]c2ccccc12)/c1cccnc1 | < 3.70 | > 200 µM | 
C(=C\c1ccc2ccccc2c1)/c1cccnc1 | < 3.70 | > 80 µM | 
Brc1ccc2c(/C=C/c3cccnc3)c[nH]c2c1 | < 3.70 | > 200 µM | 
COc1cc(CC(C)N)c(OC)cc1I (racemic) |  |  | pKi [10]: 8.70
N#C/C(=C\c1c[nH]c2cc(F)ccc12)c1ccccc1 | < 4.10 | > 80 µM | 
C(=C\c1c[nH]c2ncccc12)/c1cccnc1 | 4.74 | > 80 µM | 
N#Cc1cccc(/C=C/c2c[nH]c3cc(F)ccc23)c1 | 6.00 | 20 µM | 
C(=C\c1c[nH]c2ccccc12)/c1ccncc1 | 4.70 | > 100 µM | 
Cc1[nH]c2ccccc2c1/C=C/c1cccnc1 | < 3.70 | > 200 µM | 

SMILES | pIC50 [3] | CC50 [4] | further results
Fc1ccc2c(/C=C/c3cccnc3)c[nH]c2c1 | 6.00 | > 80 µM | concentration at 168 h [2]: 100 nM; remaining at 1.5 h [5]: 67.6%; solubility [7]: 92 µM (≈ 21.9 µg/mL)
Clc1cccc2c(/C=C/c3cccnc3)c[nH]c12 | < 3.70 | > 200 µM | 
c1ccc2c(CCc3nnn[nH]3)c[nH]c2c1 | < 4.10 | > 80 µM | 
COC(=O)/C=C/c1c[nH]c2cc(F)ccc12 | 5.70 | 40 µM | 
C(=C\c1c[nH]cn1)/c1cccnc1 | < 3.70 | > 80 µM | 
Cc1cccc2c(/C=C/c3cccnc3)c[nH]c12 | < 3.70 | > 200 µM | 
c1ccc2c(-c3nnn[nH]3)c[nH]c2c1 | < 4.10 | > 80 µM | 
c1ccc2c(Cc3nnn[nH]3)c[nH]c2c1 | < 4.10 | > 80 µM | 
Fc1ccc2c(/C=C/c3ccncc3)c[nH]c2c1 | 5.52 | 200 µM | 
Clc1ccc2c(/C=C/c3cccnc3)c[nH]c2c1 | 4.70 | > 40 µM | 
C(=C\c1c[nH]c2ccccc12)/c1nnn[nH]1 | 5.00 | > 80 µM | 
COc1cc2nc(N3CCN(C(=O)c4ccco4)CC3)nc(N)c2cc1OC [PRAZOSIN] |  |  | pKi [11]: 10.15
N#Cc1cccc2[nH]cc(/C=C/c3cccnc3)c12 | < 3.70 | > 200 µM | 
N#C/C=C/c1c[nH]c2ccccc12 | 4.89 | > 80 µM | 
C(=C\c1c[nH]c2ccccc12)/c1ccccn1 | 4.70 | > 100 µM | 
Fc1ccc(-c2n[nH]cc2/C=C/c2cccnc2)cc1 | < 3.70 | > 80 µM | 
Fc1ccc2c(/C=C/c3ccccc3)c[nH]c2c1 | 4.40 | 40 µM | 
Cc1ccc2[nH]cc(/C=C/c3cccnc3)c2c1 | < 3.70 | > 200 µM | 
